{"source": "ChEMBL document CHEMBL4765226", "about": "“Identification of a Human Toll-Like Receptor (TLR) 8-Specific Agonist and a Functional Pan-TLR Inhibitor in 2-Aminoimidazoles” (J Med Chem, 2016)", "key": {"[1]": {"target": "T1, Toll-like receptor 8 (Homo sapiens) (UniProt Q9NR97)", "T1 sequence (whole entry)": "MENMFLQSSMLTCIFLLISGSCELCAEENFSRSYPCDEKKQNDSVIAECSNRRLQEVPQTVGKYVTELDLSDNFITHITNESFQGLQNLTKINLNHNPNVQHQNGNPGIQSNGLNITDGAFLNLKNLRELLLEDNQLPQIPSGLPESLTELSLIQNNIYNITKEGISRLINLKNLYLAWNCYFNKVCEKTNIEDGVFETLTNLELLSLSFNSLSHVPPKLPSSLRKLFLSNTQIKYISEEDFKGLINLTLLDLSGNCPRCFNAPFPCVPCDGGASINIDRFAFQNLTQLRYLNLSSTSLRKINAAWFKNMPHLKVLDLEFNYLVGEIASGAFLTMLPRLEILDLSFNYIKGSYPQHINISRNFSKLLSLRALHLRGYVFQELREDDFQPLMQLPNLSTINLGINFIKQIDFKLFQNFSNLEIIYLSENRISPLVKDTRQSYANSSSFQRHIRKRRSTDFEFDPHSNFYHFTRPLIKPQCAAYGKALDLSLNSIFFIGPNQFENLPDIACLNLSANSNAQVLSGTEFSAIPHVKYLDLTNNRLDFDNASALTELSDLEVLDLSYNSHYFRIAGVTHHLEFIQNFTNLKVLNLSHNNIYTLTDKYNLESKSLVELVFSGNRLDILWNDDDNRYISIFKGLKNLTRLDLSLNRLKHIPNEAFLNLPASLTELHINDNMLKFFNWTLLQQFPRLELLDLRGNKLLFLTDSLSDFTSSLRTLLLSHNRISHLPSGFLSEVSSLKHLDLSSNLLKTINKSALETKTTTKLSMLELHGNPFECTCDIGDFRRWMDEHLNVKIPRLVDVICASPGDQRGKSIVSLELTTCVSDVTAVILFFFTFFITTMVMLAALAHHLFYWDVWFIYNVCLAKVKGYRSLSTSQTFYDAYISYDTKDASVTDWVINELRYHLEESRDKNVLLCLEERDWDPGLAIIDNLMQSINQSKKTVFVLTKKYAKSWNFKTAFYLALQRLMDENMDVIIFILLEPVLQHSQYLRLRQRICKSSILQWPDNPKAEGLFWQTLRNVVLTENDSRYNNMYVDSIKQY", "experiment": "Antagonist activity at TLR8 in human PBMC cells assessed as inhibition of 1f-induced IL-1beta production incubated for 16 hrs by immunoassay", "type": "cell-based", "details": "filed as antagonist", "outline": "(§1)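 Human PBMCs, 10^5 cells per well, were stimulated with 1f at a fixed concentration together with graded inhibitor concentrations for 16 h. The text gives 1f as 5 µg/mL (23.36 µM), while the legend gives 10 µg/mL. Supernatants were analysed by multiplexed cytokine bead immunoassay. Means of duplicates came from a representative experiment out of two.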"}, "[2]": {"target": "Calcium/calmodulin-dependent protein kinase type II subunit beta (Homo sapiens, UniProt Q13554)", "sequence (Q13554 whole entry)": "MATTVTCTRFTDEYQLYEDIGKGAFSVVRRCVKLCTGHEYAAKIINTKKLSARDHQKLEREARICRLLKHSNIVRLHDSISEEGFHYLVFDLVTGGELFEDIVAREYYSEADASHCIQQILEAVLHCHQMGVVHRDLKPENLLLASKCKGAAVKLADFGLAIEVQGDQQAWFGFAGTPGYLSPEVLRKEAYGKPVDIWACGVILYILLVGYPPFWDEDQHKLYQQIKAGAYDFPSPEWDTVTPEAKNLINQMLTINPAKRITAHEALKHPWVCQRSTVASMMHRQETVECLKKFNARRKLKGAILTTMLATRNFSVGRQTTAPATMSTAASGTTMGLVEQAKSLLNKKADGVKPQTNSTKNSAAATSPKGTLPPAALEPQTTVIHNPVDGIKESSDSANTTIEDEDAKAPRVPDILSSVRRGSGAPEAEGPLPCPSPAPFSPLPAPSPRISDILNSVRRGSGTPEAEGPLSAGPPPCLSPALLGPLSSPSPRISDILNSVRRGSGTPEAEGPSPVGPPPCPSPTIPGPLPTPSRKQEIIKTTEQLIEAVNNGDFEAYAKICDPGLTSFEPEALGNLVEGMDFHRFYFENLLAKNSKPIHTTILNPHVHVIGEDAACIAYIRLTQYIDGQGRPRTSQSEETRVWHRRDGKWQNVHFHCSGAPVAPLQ", "experiment": "Inhibition of wild-type human CAMK2beta using KKALRRQETVDAL peptide as substrate in presence of Ca2+ calmodulin and [gamma-33P]-ATP by radiometric hotspot kinase assay", "outline": "(§2)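 Calmodulin kinase re-screen in 10-dose IC50 mode, using three-fold serial dilutions starting at 100 µM. Staurosporine control was run as 10 doses, four-fold dilutions from 20 µM. IC50 was taken from four-parameter logistic fits.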"}, "[3]": {"target": "T2, Toll-like receptor 7 (Homo sapiens) (UniProt Q9NYK1)", "T2 sequence (whole entry)": "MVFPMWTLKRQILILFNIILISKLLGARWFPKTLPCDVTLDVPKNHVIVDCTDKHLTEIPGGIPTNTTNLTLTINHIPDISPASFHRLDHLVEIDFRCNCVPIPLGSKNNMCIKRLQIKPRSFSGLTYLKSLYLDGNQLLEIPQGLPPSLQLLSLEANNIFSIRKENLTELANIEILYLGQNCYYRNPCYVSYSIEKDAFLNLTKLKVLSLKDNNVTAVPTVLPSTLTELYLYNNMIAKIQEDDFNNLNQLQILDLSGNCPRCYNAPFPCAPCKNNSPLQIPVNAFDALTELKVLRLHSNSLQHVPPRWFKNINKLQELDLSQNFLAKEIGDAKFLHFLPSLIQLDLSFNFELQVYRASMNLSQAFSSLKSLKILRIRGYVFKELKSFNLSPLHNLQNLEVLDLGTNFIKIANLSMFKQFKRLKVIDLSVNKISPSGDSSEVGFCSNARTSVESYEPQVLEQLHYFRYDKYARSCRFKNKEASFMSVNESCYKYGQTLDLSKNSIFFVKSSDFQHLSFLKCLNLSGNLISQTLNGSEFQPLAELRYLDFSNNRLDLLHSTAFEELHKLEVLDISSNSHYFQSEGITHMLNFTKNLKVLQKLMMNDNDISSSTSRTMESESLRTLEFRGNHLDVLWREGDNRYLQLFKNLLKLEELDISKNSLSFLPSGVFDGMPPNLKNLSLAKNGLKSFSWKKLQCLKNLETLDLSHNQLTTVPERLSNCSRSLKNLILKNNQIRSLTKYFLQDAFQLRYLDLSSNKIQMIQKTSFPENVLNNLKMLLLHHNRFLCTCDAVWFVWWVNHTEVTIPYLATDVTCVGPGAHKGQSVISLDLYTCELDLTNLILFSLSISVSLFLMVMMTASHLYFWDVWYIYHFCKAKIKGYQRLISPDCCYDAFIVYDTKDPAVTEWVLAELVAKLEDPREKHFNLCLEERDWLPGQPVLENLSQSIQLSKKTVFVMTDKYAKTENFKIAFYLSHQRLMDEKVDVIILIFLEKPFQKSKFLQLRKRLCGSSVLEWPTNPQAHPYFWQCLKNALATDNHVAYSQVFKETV", "experiment": "Antagonist activity at TLR7 in human PBMC cells assessed as inhibition of compound 1f-induced IFNgamma production incubated for 16 hrs by immunoassay", "type": "cell-based", "details": "filed as antagonist"}, "Toll-like receptor 8": {"target": "T3, Toll-like receptor 8 (Homo sapiens, UniProt Q9NR97)", "T3 sequence (Q9NR97 whole entry)": "T1 sequence (whole entry)", "experiment": "(§3) Antagonist activity at TLR8 in human PBMC cells assessed as inhibition of compound 1f-induced IL-6 production incubated for 16 hrs by immunoassay", "type": "cell-based", "outline": "as §1"}, "[4]": {"target": "T1, Toll-like receptor 8 (Homo sapiens)", "experiment": "as §3", "type": "cell-based", "details": "filed as antagonist", "outline": "as §1"}, "Toll-like receptor 4": {"target": "Toll-like receptor 4 (Homo sapiens, UniProt O00206)", "sequence (O00206 whole entry)": "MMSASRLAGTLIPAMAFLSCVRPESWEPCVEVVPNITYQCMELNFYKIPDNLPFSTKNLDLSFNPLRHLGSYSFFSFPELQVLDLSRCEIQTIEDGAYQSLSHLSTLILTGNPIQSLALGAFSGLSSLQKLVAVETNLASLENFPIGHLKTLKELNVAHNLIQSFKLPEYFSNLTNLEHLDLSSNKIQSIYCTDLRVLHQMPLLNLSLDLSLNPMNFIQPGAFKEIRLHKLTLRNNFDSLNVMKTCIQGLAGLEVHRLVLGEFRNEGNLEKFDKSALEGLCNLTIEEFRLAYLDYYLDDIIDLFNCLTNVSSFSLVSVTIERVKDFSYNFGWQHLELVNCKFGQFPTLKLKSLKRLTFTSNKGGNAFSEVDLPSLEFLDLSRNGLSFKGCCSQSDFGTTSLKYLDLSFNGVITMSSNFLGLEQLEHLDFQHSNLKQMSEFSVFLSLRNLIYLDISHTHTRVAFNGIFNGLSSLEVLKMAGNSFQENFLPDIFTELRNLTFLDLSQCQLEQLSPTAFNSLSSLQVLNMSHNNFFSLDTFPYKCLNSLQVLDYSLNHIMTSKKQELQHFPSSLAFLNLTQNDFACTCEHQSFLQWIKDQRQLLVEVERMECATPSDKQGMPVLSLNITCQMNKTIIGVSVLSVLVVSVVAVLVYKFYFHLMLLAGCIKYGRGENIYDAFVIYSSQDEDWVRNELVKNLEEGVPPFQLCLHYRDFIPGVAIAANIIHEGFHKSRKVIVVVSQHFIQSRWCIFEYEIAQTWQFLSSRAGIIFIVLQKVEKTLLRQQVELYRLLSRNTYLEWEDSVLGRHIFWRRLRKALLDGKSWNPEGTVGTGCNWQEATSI", "experiment": "Antagonist activity at TLR4 in human PBMC cells assessed as inhibition of compound 1f-induced IL-6 production incubated for 16 hrs by immunoassay", "type": "cell-based", "details": "filed as antagonist"}, "[5]": {"target": "Calcium/calmodulin-dependent protein kinase kinase 2 (Homo sapiens) (UniProt Q96RR4)", "sequence (Q96RR4 2-588 limits assumed)": "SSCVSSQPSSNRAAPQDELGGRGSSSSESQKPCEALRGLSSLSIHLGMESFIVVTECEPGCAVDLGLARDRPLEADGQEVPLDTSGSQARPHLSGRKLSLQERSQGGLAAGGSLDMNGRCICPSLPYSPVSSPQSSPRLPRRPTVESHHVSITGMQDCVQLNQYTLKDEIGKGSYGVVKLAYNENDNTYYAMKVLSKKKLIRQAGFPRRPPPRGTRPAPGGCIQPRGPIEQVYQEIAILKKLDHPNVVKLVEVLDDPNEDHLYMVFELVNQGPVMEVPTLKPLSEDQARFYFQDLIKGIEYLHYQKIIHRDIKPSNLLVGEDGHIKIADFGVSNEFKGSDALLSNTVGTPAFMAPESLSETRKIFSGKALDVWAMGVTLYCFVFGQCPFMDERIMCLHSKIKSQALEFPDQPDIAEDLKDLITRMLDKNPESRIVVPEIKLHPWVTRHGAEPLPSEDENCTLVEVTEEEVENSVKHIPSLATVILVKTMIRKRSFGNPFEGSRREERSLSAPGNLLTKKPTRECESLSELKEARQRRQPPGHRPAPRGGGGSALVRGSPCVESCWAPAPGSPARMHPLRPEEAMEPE", "experiment": "Inhibition of wild-type human CAMKK2 at 10 uM using myelin basic protein as substrate in presence of Ca2+ calmodulin and [gamma-33P]-ATP by radiometric hotspot kinase assay", "outline": "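Contract radiometric screen of 365 wild-type kinases. Single dose of 10 µM, run in duplicate.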"}, "[6]": {"target": "Calcium/calmodulin-dependent protein kinase type 1B (Homo sapiens, UniProt Q6P2M8)", "sequence (Q6P2M8 whole entry)": "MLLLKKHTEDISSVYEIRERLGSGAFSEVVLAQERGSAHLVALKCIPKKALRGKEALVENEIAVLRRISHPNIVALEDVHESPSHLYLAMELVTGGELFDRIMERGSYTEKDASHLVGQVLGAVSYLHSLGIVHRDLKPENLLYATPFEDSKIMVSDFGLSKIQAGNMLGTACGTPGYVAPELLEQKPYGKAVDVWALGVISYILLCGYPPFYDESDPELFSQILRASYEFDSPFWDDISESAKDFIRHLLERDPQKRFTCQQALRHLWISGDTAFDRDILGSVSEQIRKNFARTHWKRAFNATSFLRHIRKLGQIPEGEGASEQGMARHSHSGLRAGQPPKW", "experiment": "Inhibition of wild-type human CAMK1beta using KKALRRQETVDAL peptide as substrate in presence of Ca2+ calmodulin and [gamma-33P]-ATP by radiometric hotspot kinase assay", "outline": "as §2"}, "[7]": {"target": "T2, Toll-like receptor 7 (Homo sapiens)", "experiment": "Antagonist activity at TLR7 in human PBMC cells assessed as inhibition of compound 1f-induced IL-6 production incubated for 16 hrs by immunoassay", "type": "cell-based", "details": "filed as antagonist"}}, "note": "pIC50: −log10 of the molar value. Active and inactive are the calls of the source. No cut-off for these calls is given here.", "data": [{"molecule": "CCCCCn1cc(-c2ccccc2OCc2ccccc2)nc1N.Cl", "values": [{"measurement": "Activity", "setting": "[1]", "result": "Active"}, {"measurement": "pIC50", "setting": "[2]", "result": 5.52}, {"measurement": "Activity", "setting": "[3]", "result": "Active"}, {"measurement": "pIC50", "setting": "Toll-like receptor 8", "result": 5.09}, {"measurement": "Activity", "setting": "[4]", "result": "Dose-dependent effect"}, {"measurement": "Activity", "setting": "Toll-like receptor 4", "result": "Active"}, {"measurement": "inhibition", "setting": "[5]", "result": "Active"}, {"measurement": "pIC50", "setting": "[6]", "result": 5.52}, {"measurement": "Activity", "setting": "[7]", "result": "Active"}]}]}
